Key:
[1] = tested on: MDA-MB-231 breast carcinoma cells; experiment: Wound-healing; format: cell-based; conditions: wound-healing assay, 20-hour time span, six biological replicates
Method in brief: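 Scratch-wound migration of MDA-MB-231 breast carcinoma cells followed over 20 h with test compounds (a glycopeptide, a peptide, or heparin) at several concentrations. Migration was scored as relative migration, and the concentration giving maximal inhibition of migration was noted.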

[2] = tested on: integrin; conditions: ref [3], [20]; cited from earlier work

**Q.** Which “concentration at which maximal inhibitory effect on migration is reached” value [1] does the source give for heparin here?
**A.** 6 µM

**Q.** What about the “integrin binding relative to heparan sulfate (in words)” value [2] of the same substance?
**A.** binds more tightly with integrin than heparan sulfate

Reference: article PMC8052682 (Chemical communications (Cambridge, England), 2021)
